The values that follow come from ChEMBL document CHEMBL4229424, “Design, synthesis and anticancer evaluation of acridine hydroxamic acid derivatives as dual Topo and HDAC inhibitors” (Bioorg Med Chem, 2018).

Usually IC50 stands for the concentration that gives 50% inhibition.

Activity calls are given as the source filed them. No cut-off for these calls is given here.

One assay has as its target Histone deacetylase 1 (Homo sapiens, UniProt Q13547). In words: Inhibition of HDAC1 (unknown origin) using Ac-peptide as substrate pretreated for 15 mins followed by substrate addition and measured after 1 hr by fluorescence assay.
The target of assay [1] is DNA topoisomerase 2-alpha (Homo sapiens) (UniProt P11388). In words: Inhibition of human topoisomerase 2alpha expressed in Escherichia coli assessed as reduction in supercoiled pBR322 plasmid DNA relaxation at 50 to 100 uM after 10 to 15 mins by ethidium bromide staining based agarose gel electrophoresis. In a few lines: (§1)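 Relaxation assay with 500 ng supercoiled pBR322 DNA and 1 unit of human Topo I or Topo II in reaction buffer (20 µL), run at 37 °C for 10-15 min. Reaction stopped with loading buffer, then 1% agarose gel in TAE at 80 V for 0.5 h. Gel stained with ethidium bromide and bands viewed under UV. Camptothecin (Topo I) and m-AMSA (Topo II) served as references.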

For the next assay, the system named is MDA-MB-231. In words: Antiproliferative activity against human MDA-MB-231 cells after 48 hrs by MTT assay. In kind it is functional, cell-based. The conditions noted are these: MDA-MB-231, 48 h. The method in brief: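 Cells seeded at 5-10 × 10^3 per well and left 12 h at 37 °C, then given a range of concentrations (DMSO as blank) for 48 h. MTT (5 mg/mL) added for 4 h, formazan dissolved in DMSO, absorbance read at 490 nm. IC50 taken from dose-response curves of at least three independent experiments, mean ± SD.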

Assay [2] deals with T1, Protein deacetylase HDAC6 (Homo sapiens, UniProt Q9UBN7).
T1 sequence (Q9UBN7 whole entry): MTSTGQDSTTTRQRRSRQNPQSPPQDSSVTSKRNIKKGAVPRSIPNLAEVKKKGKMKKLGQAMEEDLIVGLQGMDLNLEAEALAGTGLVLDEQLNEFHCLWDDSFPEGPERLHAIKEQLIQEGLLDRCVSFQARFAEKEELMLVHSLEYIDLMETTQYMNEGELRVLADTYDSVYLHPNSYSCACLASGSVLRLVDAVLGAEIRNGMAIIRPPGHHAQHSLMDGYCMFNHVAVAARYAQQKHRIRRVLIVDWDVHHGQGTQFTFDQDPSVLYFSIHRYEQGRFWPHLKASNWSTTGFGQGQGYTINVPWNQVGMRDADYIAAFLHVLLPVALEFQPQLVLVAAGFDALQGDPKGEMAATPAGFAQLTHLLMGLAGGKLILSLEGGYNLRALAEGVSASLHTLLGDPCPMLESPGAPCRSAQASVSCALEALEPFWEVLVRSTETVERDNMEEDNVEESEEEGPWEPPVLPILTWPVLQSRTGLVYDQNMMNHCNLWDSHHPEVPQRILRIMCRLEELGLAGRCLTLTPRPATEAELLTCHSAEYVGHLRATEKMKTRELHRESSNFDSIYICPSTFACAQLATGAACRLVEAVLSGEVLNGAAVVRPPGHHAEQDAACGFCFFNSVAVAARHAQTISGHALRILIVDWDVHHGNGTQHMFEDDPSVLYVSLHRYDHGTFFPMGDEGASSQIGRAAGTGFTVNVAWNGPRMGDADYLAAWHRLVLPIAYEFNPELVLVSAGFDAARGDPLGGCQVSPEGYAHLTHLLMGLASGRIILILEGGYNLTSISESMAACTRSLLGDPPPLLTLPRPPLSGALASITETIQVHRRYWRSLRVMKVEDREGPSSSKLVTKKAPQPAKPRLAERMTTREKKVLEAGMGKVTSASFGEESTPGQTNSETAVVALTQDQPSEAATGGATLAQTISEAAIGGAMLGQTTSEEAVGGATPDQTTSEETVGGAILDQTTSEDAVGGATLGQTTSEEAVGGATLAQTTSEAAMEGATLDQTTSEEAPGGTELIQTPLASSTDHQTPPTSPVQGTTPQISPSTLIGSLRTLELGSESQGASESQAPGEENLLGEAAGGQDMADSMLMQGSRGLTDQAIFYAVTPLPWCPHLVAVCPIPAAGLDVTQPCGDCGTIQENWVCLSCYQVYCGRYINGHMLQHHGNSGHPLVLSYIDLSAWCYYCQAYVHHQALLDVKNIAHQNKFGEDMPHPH
Put plainly: Inhibition of HDAC6 (unknown origin) using Ac-peptide as substrate pretreated for 15 mins followed by substrate addition and measured after 1 hr by fluorescence assay.

The next assay concerns HCT-116. Put plainly: Antiproliferative activity against human HCT116 cells after 48 hrs by MTT assay. The settings on record: HCT-116, 48 h. In kind it is functional, cell-based. On the technique in general: Tetrazolium dyes change colour on reduction, which living cells bring about.
In assay [3] the test system is U-937. In words: Antiproliferative activity against human U937 cells after 48 hrs by MTT assay. In kind it is functional, cell-based. The conditions noted are these: U-937, 48 h.
In assay [4] the target is T2, DNA topoisomerase 1 (Homo sapiens) (UniProt P11387).
T2 sequence (whole entry): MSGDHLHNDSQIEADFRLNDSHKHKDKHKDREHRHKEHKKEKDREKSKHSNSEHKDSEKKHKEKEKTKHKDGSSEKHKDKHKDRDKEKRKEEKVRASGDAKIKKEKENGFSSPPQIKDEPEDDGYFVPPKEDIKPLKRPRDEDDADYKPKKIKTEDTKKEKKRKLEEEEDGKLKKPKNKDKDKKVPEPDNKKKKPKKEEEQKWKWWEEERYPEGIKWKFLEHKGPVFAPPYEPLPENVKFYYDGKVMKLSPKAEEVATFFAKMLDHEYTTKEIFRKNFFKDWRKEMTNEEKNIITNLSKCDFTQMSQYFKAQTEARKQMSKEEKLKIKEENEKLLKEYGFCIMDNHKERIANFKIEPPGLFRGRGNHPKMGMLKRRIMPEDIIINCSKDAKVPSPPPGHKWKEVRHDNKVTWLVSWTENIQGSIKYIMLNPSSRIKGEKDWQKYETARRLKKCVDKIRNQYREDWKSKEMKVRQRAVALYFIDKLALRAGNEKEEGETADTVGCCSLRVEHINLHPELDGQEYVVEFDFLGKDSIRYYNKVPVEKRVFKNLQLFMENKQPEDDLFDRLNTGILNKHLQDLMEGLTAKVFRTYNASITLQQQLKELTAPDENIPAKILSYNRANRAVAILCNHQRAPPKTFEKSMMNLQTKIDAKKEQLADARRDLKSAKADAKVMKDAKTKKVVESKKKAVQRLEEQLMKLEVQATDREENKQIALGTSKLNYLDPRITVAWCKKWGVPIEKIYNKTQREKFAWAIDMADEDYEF
Put plainly: Inhibition of human topoisomerase 1 assessed as reduction in supercoiled pBR322 plasmid DNA relaxation at 100 uM after 10 to 15 mins by ethidium bromide staining based agarose gel electrophoresis. In a few lines:
as §1

Assay [5] deals with Calf thymus DNA. Put plainly: Binding affinity to calf thymus DNA by UV-Vis absorption spectral analysis. In kind it is nucleic-acid assay. The settings on record: Bos taurus. The method in brief: (§2)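 Compound held at 10 μM and titrated with increasing calf thymus DNA in Tris-HCl buffer (pH 7.4). UV–visible absorption spectra recorded, and absorbance changes plotted against DNA concentration.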

In assay [6] the test system is U-937. In words: Induction of apoptosis in human U937 cells assessed as increase in cleaved caspase 7 levels up to 2.5 uM after 36 hrs by Western blot analysis. In kind it is functional, cell-based. The method in brief: (§3)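 U937 cells exposed to 0, 0.1, 0.5, 1 and 2.5 μM for 36 h. Cells lysed at 0 °C for 0.5 h, protein measured by BCA, and lysates run on 12% SDS-PAGE and transferred to PVDF. Blocking in 5% milk, primary antibodies (1:1000) at 4 °C overnight, HRP secondary for 2 h, ECL detection.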

The subject of assay [7] is Calf thymus DNA. In words: Binding affinity to calf thymus DNA assessed as assessed as bathochromic shift at 10 uM by UV-Vis absorption spectral analysis. In kind it is nucleic-acid assay. The settings on record: Bos taurus. In a few lines: as §2
Assay [8] has as its system U-937. Put plainly: Induction of apoptosis in human U937 cells assessed as increase in cleaved caspase 9 levels up to 2.5 uM after 36 hrs by Western blot analysis. In kind it is functional, cell-based. In a few lines: as §3
(In general: A western blot detects proteins with antibodies after separation by electrophoresis.)

The subject of assay [9] is Calf thymus DNA. In words: Binding affinity to calf thymus DNA by fluorescence emission spectral analysis. In kind it is nucleic-acid assay. The conditions noted are these: Bos taurus.
For assay [10], the system named is U-937. In words: Induction of apoptosis in human U937 cells assessed as increase in cleaved caspase 3 levels up to 2.5 uM after 36 hrs by Western blot analysis. In kind it is functional, cell-based. In a few lines:
as §3

Assay [11] concerns Calf thymus DNA. Put plainly: Binding affinity to calf thymus DNA assessed as maximum absorption peak at 10 uM by UV-Vis absorption spectral analysis. In kind it is nucleic-acid assay. The settings on record: Bos taurus. In a few lines: as §2
Assay [12] relates to U-937. In words: Induction of apoptosis in human U937 cells assessed as increase in cleaved caspase 8 levels up to 2.5 uM after 36 hrs by Western blot analysis. In kind it is functional, cell-based. In a few lines:
as §3

Chain of Histone deacetylase 1 (Q13547 whole entry): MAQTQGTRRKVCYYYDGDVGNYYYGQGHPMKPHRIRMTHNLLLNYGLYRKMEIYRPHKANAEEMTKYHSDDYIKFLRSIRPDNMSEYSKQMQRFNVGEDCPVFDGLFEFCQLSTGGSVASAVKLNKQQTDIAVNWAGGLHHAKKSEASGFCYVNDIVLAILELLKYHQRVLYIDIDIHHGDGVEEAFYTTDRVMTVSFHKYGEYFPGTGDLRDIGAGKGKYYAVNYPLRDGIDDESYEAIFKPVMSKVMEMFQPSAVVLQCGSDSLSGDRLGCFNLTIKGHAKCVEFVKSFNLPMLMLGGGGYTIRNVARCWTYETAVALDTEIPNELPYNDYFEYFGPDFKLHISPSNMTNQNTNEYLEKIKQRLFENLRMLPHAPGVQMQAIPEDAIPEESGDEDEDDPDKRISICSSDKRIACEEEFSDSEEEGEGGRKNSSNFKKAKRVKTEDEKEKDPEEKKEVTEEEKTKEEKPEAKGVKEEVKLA
Chain of DNA topoisomerase 2-alpha (Homo sapiens) (P11388 whole entry): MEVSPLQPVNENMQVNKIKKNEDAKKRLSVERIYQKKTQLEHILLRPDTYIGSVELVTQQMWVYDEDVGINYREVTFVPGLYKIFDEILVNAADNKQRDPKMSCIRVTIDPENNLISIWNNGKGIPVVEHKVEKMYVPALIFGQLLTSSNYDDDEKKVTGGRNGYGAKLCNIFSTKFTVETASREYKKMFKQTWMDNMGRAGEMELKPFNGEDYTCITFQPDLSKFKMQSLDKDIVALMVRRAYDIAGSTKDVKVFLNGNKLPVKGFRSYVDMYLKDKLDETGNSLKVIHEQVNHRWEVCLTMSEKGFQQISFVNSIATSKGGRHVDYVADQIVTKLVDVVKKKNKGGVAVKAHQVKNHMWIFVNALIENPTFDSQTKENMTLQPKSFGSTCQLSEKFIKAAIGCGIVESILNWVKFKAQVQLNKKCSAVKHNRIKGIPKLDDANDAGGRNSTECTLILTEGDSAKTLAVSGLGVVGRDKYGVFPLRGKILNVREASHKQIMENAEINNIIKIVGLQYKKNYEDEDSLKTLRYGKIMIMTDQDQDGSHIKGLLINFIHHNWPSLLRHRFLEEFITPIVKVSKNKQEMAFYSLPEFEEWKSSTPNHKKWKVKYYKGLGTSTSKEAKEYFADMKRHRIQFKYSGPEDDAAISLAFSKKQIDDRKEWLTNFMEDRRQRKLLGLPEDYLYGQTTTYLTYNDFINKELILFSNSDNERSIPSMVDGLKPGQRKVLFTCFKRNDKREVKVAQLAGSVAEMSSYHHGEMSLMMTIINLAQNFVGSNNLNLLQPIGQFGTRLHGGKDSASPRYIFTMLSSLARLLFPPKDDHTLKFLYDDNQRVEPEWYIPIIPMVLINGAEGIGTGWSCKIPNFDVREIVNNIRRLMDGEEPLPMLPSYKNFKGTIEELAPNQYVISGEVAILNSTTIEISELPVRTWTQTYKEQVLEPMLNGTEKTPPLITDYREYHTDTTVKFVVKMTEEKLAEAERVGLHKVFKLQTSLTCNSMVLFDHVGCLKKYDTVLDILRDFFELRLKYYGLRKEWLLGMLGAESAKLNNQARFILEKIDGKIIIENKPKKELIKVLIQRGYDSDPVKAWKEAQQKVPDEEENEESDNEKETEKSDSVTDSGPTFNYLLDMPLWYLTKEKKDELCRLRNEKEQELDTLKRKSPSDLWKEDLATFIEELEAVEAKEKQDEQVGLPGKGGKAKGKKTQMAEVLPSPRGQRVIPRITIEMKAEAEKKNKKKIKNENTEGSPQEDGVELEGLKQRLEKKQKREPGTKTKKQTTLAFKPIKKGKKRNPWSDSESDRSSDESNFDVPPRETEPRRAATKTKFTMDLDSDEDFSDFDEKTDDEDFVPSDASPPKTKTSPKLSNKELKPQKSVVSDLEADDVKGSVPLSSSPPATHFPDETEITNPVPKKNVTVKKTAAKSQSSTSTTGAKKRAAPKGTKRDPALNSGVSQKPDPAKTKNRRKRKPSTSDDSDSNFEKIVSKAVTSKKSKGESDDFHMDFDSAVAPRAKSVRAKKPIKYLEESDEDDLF

Regarding `O=C(CCc1ccc(Nc2c3ccccc3nc3ccccc23)cc1)NO`, the half-maximal inhibitory concentration (IC50) at Histone deacetylase 1 was 134 nM; with MDA-MB-231, 29100 nM; in assay [2], 99.3 nM; in the assay with HCT-116, 1880 nM; with U-937 [3], 750 nM. Further, the inhibition result in [1] and in [4] was “Active” throughout.
As to `COc1ccc2nc3cc(Cl)ccc3c(Nc3cccc(-c4cn(CCCCCC(=O)NO)nn4)c3)c2c1`, the values for the IC50 (at Histone deacetylase 1; in assay [2]; with U-937 [3]) were 224 nM, 13.3 nM and 2940 nM, respectively. Further, the inhibition entry in assay [1] was “Active”.
In turn, `COc1cc(NS(C)(=O)=O)ccc1Nc1c2ccccc2nc2ccccc12` [AMSACRINE] yielded a Kb in the assay on Calf thymus DNA [5] of 1.36 ×10⁵ /M. Also, the inhibition entry in assay [1] was “Active”. Also, the concentration for half-maximal inhibition (IC50) in the assay on MDA-MB-231 was 10000 nM; in the assay on HCT-116 it was less than 1000 nM.
With `O=C(CCCCCCn1cc(-c2cccc(Nc3c4ccccc4nc4ccccc34)c2)nn1)NO`, the values for the IC50 (at Histone deacetylase 1; in [2]; with U-937 [3]) were 5.1 nM, 5 nM and 1240 nM, respectively. In addition, the inhibition entry in [1] was “Active”.
For `O=C(CCCCCCn1cc(-c2ccc(Nc3c4ccccc4nc4ccccc34)cc2)nn1)NO`, the outcome with U-937 [6], with Calf thymus DNA [7], in the assay on U-937 [8], in the assay with U-937 [10] and in the assay on U-937 [12] was Active. In the assay with Calf thymus DNA [9], this compound gave a Kq of 1.56 ×10⁵ /M. Moreover, the Kb in the assay with Calf thymus DNA [5] worked out at 1.67 ×10⁵ /M. Besides, the 50% inhibitory concentration (IC50) worked out at 3.9 nM on Histone deacetylase 1; 7090 nM in the assay with MDA-MB-231; 2.9 nM in [2]; 2110 nM in the assay with HCT-116; 900 nM with U-937 [3]. Moreover, in assay [1], the inhibition entry was “Active”. Also, the Activity with Calf thymus DNA [11] is 430 nm.
Compound `O=C(CCCCCCC(=O)Nc1ccccc1)NO` [VORINOSTAT] yielded an IC50 in the assay on MDA-MB-231 of 4930 nM.
As for `O=C(CCCCCCn1cc(-c2ccc(Nc3c4ccccc4nc4ccccc34)cc2)nn1)NOC1CCCCO1` (configuration not stated), the half-inhibitory concentration (IC50) with U-937 [3] came to 21400 nM.
On to `O=C(CCCCCn1cc(-c2cccc(Nc3c4ccccc4nc4ccccc34)c2)nn1)NO`, for which the IC50 was 14.1 nM on Histone deacetylase 1, 3.4 nM in [2] and 2670 nM in the assay on U-937 [3]. For the same compound, in assay [1], the inhibition result was “Active”.
Regarding `COc1ccc2nc3cc(Cl)ccc3c(Nc3ccc(-c4cn(CCCCCC(=O)NO)nn4)cc3)c2c1`, the IC50 on Histone deacetylase 1 stood at 306 nM; in assay [2] it was 29 nM; in the assay with U-937 [3], 3550 nM. In [1], the inhibition entry is “Active”.
For `O=C(CCCCCn1cc(-c2ccc(Nc3c4ccccc4nc4ccccc34)cc2)nn1)NO` the same measures were 8.2 nM, 2.6 nM, 1340 nM and “Active”.
`COC(=O)CCc1ccc(Nc2c3ccccc3nc3ccccc23)cc1` displayed an IC50 in the assay with U-937 [3] of 3870 nM.
On to `COc1ccc2nc3cc(Cl)ccc3c(Nc3ccc(CCC(=O)NO)cc3)c2c1`, for which the 50% inhibitory concentration (IC50) was 66.2 nM on Histone deacetylase 1, 80.8 nM in assay [2] and 1120 nM with U-937 [3]. Also, the inhibition result in [1] is “Active”.
